In ChEMBL document CHEMBL2380292, “Discovery of SAR184841, a potent and long-lasting inhibitor of 11β-hydroxysteroid dehydrogenase type 1, active in a physiopathological animal model of T2D” (Bioorg Med Chem Lett, 2013):

Experiments:
[1] = biological target: 11-beta-hydroxysteroid dehydrogenase 1 (Mus musculus, UniProt P50172); assay: Inhibition of mouse recombinant 11beta-HSD1 by scintillation proximity assay
Cytochrome P450 3A4 = Cytochrome P450 3A4 (Homo sapiens, UniProt P08684); assay: Inhibition of CYP3A4 (unknown origin); type: ADME
Liver = assay: Metabolic stability in mouse liver microsomes; type: ADME, Microsome
[2] = biological target: 11-beta-hydroxysteroid dehydrogenase 1 (Rattus norvegicus, UniProt P16232); assay: Inhibition of rat 11beta-HSD1
Liver microsomes [3] = assay: Metabolic stability in human liver microsomes; type: ADME, Microsome
Liver microsomes [4] = assay: Metabolic stability in rat liver microsomes; type: ADME, Microsome
[5] = Permeability across human Caco2 cells; type: ADME, cell-based; conditions: Caco-2, read-out: permeability
Method in brief: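 Permeability was measured with the compound alone and in the presence of the P-gp inhibitor elacridar, and expressed in 10^-7 cm/s.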

Mus musculus [6] = assay: Ex vivo inhibition of 11beta-HSD1 in C57Bl/6J mouse liver at 30 mg/kg, po after 16 hrs; type: functional
Method in brief: (§1)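 Mice given a single oral dose as a suspension in Tween 80/0.6% methylcellulose (0.5/99.5, v/v) at 10 mL/kg. At 2 h or 16 h post-dose, animals were killed by cervical dislocation and 50 mg liver and 200 mg subcutaneous fat were taken for 11β-HSD1 activity. Reactions were stopped with HCl 1 N/methanol (1/1). 3H-cortisone and 3H-cortisol were quantified by HPLC with flow scintillation detection.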

Mus musculus [7] = assay: Ex vivo inhibition of 11beta-HSD1 in C57Bl/6J mouse subcutaneous fat at 30 mg/kg, po after 16 hrs; type: functional; method in brief: as §1
Mus musculus [8] = assay: Ex vivo inhibition of 11beta-HSD1 in C57Bl/6J mouse liver at 3 mg/kg, po after 16 hrs; type: functional; method in brief: as §1
Mus musculus [9] = assay: Ex vivo inhibition of 11beta-HSD1 in C57Bl/6J mouse subcutaneous fat at 3 mg/kg, po after 16 hrs; type: functional; method in brief: as §1
Mus musculus [10] = assay: Ex vivo inhibition of 11beta-HSD1 in C57Bl/6J mouse subcutaneous fat at 10 mg/kg, os after 2 hrs; type: functional; conditions: sc; method in brief: as §1
Mus musculus [11] = assay: Ex vivo inhibition of 11beta-HSD1 in C57Bl/6J mouse liver at 10 mg/kg, os after 2 hrs; type: functional; method in brief: as §1
Mus musculus [12] = assay: Ex vivo inhibition of 11beta-HSD1 in C57Bl/6J mouse subcutaneous fat at 30 mg/kg, os after 2 hrs; type: functional; conditions: sc; method in brief: as §1
Mus musculus [13] = assay: Ex vivo inhibition of 11beta-HSD1 in C57Bl/6J mouse liver at 30 mg/kg, os after 2 hrs; type: functional; method in brief: as §1
[14] = biological target: T1, 11-beta-hydroxysteroid dehydrogenase type 2 (Homo sapiens, UniProt P80365); assay: Inhibition of human 11beta-HSD2
T1 sequence (P80365 whole entry): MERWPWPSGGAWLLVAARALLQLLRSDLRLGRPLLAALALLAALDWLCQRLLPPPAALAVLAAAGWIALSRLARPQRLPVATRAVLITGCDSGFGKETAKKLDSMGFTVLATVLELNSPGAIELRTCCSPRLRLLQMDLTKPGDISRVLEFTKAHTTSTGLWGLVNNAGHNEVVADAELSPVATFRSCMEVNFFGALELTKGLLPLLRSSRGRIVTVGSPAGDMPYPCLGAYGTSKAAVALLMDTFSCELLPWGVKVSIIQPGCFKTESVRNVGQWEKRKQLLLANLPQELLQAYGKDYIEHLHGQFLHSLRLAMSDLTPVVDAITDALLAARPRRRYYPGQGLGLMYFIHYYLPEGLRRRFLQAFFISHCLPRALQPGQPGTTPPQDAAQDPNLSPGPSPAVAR

Sequence of 11-beta-hydroxysteroid dehydrogenase 1 (Rattus norvegicus, UniProt P16232) (P16232 whole entry): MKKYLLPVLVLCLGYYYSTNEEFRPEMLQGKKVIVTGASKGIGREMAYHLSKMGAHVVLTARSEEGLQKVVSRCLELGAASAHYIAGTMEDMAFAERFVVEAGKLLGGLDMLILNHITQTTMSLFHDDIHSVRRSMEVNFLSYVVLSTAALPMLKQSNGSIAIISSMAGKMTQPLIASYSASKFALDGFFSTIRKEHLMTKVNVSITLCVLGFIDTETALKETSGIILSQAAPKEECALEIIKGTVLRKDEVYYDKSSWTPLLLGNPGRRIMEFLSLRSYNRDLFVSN
Sequence of Cytochrome P450 3A4 (P08684 whole entry): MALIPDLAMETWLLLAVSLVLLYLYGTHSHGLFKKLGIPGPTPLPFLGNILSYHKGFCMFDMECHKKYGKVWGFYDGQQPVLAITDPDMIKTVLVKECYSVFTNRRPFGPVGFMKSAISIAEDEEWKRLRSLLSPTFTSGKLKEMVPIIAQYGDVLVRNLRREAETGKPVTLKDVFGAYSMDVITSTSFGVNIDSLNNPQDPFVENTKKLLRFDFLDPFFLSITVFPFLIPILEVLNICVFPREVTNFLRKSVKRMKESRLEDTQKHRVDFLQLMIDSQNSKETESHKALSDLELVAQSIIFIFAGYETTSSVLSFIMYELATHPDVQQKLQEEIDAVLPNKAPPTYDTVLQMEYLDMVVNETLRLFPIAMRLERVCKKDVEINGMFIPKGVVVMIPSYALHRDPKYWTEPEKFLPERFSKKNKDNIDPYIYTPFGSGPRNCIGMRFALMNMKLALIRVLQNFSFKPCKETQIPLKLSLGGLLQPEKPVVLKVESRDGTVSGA
Sequence of 11-beta-hydroxysteroid dehydrogenase 1 (Mus musculus, UniProt P50172) (P50172 whole entry): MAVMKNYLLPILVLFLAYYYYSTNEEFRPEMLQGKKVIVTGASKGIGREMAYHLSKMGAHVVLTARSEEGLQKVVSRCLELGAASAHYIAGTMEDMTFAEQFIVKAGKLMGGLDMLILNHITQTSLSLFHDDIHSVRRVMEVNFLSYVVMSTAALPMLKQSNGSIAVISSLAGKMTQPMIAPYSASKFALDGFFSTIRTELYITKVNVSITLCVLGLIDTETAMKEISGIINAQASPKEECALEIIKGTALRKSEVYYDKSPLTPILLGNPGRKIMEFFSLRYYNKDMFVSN

Row | Compound | IC50 [1] [nM] | IC50 (Cytochrome P450 3A4) [nM] | Stability (Liver) [%] | IC50 [2] [nM] | Stability (Liver microsomes [3]) [%] | Stability (Liver microsomes [4]) [%] | Papp [5] [×10⁻⁶ cm/s] | inhibition in vivo at 30 mg/kg (Mus musculus [6]) [%] | inhibition in vivo at 30 mg/kg (Mus musculus [7]) [%] | inhibition in vivo at 3 mg/kg (Mus musculus [8]) [%] | inhibition in vivo at 3 mg/kg (Mus musculus [9]) [%] | inhibition in vivo at 10 mg/kg (Mus musculus [10]) [%] | inhibition in vivo at 10 mg/kg (Mus musculus [11]) [%] | inhibition in vivo at 30 mg/kg (Mus musculus [12]) [%] | inhibition in vivo at 30 mg/kg (Mus musculus [13]) [%] | IC50 [14] [nM]
1 | COc1ccc(-c2cnc(N3CCN(C(=O)N[C@H]4C5CC6CC4C[C@](OC(N)=O)(C6)C5)c4ccccc43)nc2)cc1 | 5 | > 10000 | 96 | 100 | 89 | 70 |  |  |  |  |  |  |  |  |  | 
2 | CC(C)(C)N1CCN(c2ccc(N3CCN(C(=O)N[C@H]4C5CC6CC4C[C@](O)(C6)C5)c4ccccc43)nc2)CC1 | 8 |  | 6 | 18 | 14 | 20 | 3.4 | 55 | 20 |  |  |  |  |  |  | 
3 | CS(=O)(=O)N1CCN(c2ccc(N3CCN(C(=O)N[C@H]4C5CC6CC4C[C@](C(N)=O)(C6)C5)c4ccccc43)cc2)CC1 | 5 | > 10000 | 22 | 24 | 3 | 26 | 3 | 55 | 30 |  |  |  |  |  |  | 
4 | CS(=O)(=O)N1CCN(c2cnc(N3CCN(C(=O)N[C@H]4C5CC6CC4C[C@](O)(C6)C5)c4ccccc43)nc2)CC1 | 1 | > 10000 | 18 | 28 | 9 | 24 | 0.7 | 30 | 0 |  |  |  |  |  |  | 
5 | CS(=O)(=O)N1CCN(c2ccc(N3CCN(C(=O)N[C@H]4C5CC6CC4C[C@](O)(C6)C5)c4ccccc43)cc2)CC1 | 1 | > 10000 | 9 | 114 | 2 | 17 | 19.4 | 80 | 55 |  |  |  |  |  |  | 
6 | NC(=O)[C@]12CC3CC(C1)[C@@H](NC(=O)N1CCN(c4ccc(N5CCN(S(=O)(=O)C6CC6)CC5)cn4)c4ccccc41)C(C3)C2 | 8 | > 30000 | 18 | 9 | 1 | 31 | 0.4 | 75 | 50 | > 50 | > 50 |  |  |  |  | 
7 | CC(=O)N1CCN(c2ccc(N3CCN(C(=O)N[C@H]4C5CC6CC4C[C@](O)(C6)C5)c4ccccc43)nc2)CC1 |  | > 30000 | 14 | 65 | 5 | 18 | 1 | 0 | 0 |  |  |  |  |  |  | 
8 | COc1ccc(-c2cnc(N3CCN(C(=O)N[C@H]4C5CC6CC4C[C@](C(N)=O)(C6)C5)c4ccccc43)nc2)cc1 | 36 | > 10000 | 27 | 70 | 49 | 32 | 18.2 |  |  |  |  |  |  |  |  | 
9 | COc1ccc(-c2cnc(N3CCN(C(=O)N[C@H]4C5CC6CC4C[C@](O)(C6)C5)c4ccccc43)nc2)cc1 | 15 | > 10000 | 21 | 110 | 41 | 33 | 24.8 |  |  |  |  | 30 | 40 |  |  | 
10 | O=C(N[C@H]1C2CC3CC1C[C@](O)(C3)C2)N1CCN(c2ccc(N3CCN(S(=O)(=O)C4CC4)CC3)cn2)c2ccccc21 | 21 | > 10000 | 22 | 21 | 9 | 23 | 9.8 | 65 | 40 |  |  |  |  |  |  | 
11 | CS(=O)(=O)N1CCN(c2ccc(N3CCN(C(=O)N[C@H]4C5CC6CC4C[C@](O)(C6)C5)c4ccccc43)nc2)CC1 | 2 | > 30000 | 18 | 16 | 12 | 12 | 7.9 | 47 | 20 |  |  |  |  |  |  | 
12 | COc1ccc(-c2cnc(N3CCN(C(=O)N4CCC(c5cn[nH]c5)C4)c4ccccc43)nc2)cc1 (centres undefined) |  | < 300 |  | 600 |  |  |  |  |  |  |  |  |  | 70 | 90 | > 10000
